In ChEMBL document CHEMBL2074545, “Transport of bile acids, sulfated steroids, estradiol 17-beta-D-glucuronide, and leukotriene C4 by human multidrug resistance protein 8 (ABCC11)” (Mol Pharmacol, 2004):

What was measured:
[1] = target: ATP-binding cassette sub-family C member 11 (Homo sapiens) (UniProt Q96J66); test: TP_TRANSPORTER: inhibition of Estradiol-17beta-D-glucuronide uptake by Probenecid at a concentration of 10 uM in membrane vesicle from MRP8-expressing LLC-PK1 cells; assay type: functional, cell membranes; parameters: scale not given: the % may be the effect or the level left
Summary of the method: (§1)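 Vesicles (10 µg) from LLC-PK1-MRP8-3 cells incubated 10 min at 37°C with 1 µM [3H]E217βG plus modulator, in 0.25 M sucrose, 10 mM Tris-HCl pH 7.4, 10 mM MgCl2, creatine phosphate/creatine kinase, with 4 mM ATP or 4 mM AMP. Rapid filtration, scintillation counting. ATP-dependent uptake (ATP minus AMP) expressed as % of modulator-free uptake. At least three measurements, each in duplicate.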

[2] = target: ATP-binding cassette sub-family C member 11 (Homo sapiens) (UniProt Q96J66); test: TP_TRANSPORTER: inhibition of Estradiol-17beta-D-glucuronide uptake by Dehydroepiandrosterone-3-sulfate at a concentration of 10 uM in membrane vesicle from MRP8-expressing LLC-PK1 cells; assay type: functional, cell membranes; parameters: scale not given: the % may be the effect or the level left; summary of the method: as §1
[3] = target: ATP-binding cassette sub-family C member 11 (Homo sapiens) (UniProt Q96J66); test: TP_TRANSPORTER: inhibition of Estradiol-17beta-D-glucuronide uptake by Leukotrien C4 at a concentration of 1 uM in membrane vesicle from MRP8-expressing LLC-PK1 cells; assay type: functional, cell membranes; parameters: scale not given: the % may be the effect or the level left; summary of the method: as §1
[4] = target: ATP-binding cassette sub-family C member 11 (Homo sapiens) (UniProt Q96J66); test: TP_TRANSPORTER: inhibition of Estradiol-17beta-D-glucuronide uptake by Indomethacin at a concentration of 10 uM in membrane vesicle from MRP8-expressing LLC-PK1 cells; assay type: functional, cell membranes; parameters: scale not given: the % may be the effect or the level left; summary of the method: as §1
[5] = target: ATP-binding cassette sub-family C member 11 (Homo sapiens) (UniProt Q96J66); test: TP_TRANSPORTER: inhibition of Estradiol-17beta-D-glucuronide uptake by Glycolithocholate at a concentration of 10 uM in membrane vesicle from MRP8-expressing LLC-PK1 cells; assay type: functional, cell membranes; parameters: scale not given: the % may be the effect or the level left; summary of the method: as §1
[6] = system: CN(Cc1cnc2nc(N)nc(N)c2n1)c1ccc(C(=O)N[C@@H](CCC(=O)O)C(=O)O)cc1; details: LLC-PK1; Membrane vesicle
[7] = system: C[C@]12CC[C@H](OS(=O)(=O)O)CC1=CC[C@@H]1[C@@H]2CC[C@]2(C)C(=O)CC[C@@H]12; details: LLC-PK1; Membrane vesicle
[8] = system: C[C@]12CC[C@@H]3c4ccc(O)cc4CC[C@H]3[C@@H]1CC[C@@H]2O[C@@H]1O[C@H](C(=O)O)[C@@H](O)[C@H](O)[C@H]1O; details: LLC-PK1; Membrane vesicle
[9] = target: ATP-binding cassette sub-family C member 11 (Homo sapiens) (UniProt Q96J66); test: TP_TRANSPORTER: inhibition of Estradiol-17beta-D-glucuronide uptake by 2,4-dinitrophenyl-S-glutathione at a concentration of 10 uM in membrane vesicle from MRP8-expressing LLC-PK1 cells; assay type: functional, cell membranes; parameters: scale not given: the % may be the effect or the level left; summary of the method: as §1
[10] = target: ATP-binding cassette sub-family C member 11 (Homo sapiens) (UniProt Q96J66); test: TP_TRANSPORTER: inhibition of Estradiol-17beta-D-glucuronide uptake by MK-571 at a concentration of 10 uM in membrane vesicle from MRP8-expressing LLC-PK1 cells; assay type: functional, cell membranes; parameters: scale not given: the % may be the effect or the level left; summary of the method: as §1
[11] = target: ATP-binding cassette sub-family C member 11 (Homo sapiens) (UniProt Q96J66); test: TP_TRANSPORTER: inhibition of Estradiol-17beta-D-glucuronide uptake by cGMP at a concentration of 10 uM in membrane vesicle from MRP8-expressing LLC-PK1 cells; assay type: functional, cell membranes; parameters: scale not given: the % may be the effect or the level left; summary of the method: as §1
[12] = target: ATP-binding cassette sub-family C member 11 (Homo sapiens) (UniProt Q96J66); test: TP_TRANSPORTER: inhibition of Estradiol-17beta-D-glucuronide uptake by Glycocholate at a concentration of 10 uM in membrane vesicle from MRP8-expressing LLC-PK1 cells; assay type: functional, cell membranes; parameters: scale not given: the % may be the effect or the level left; summary of the method: as §1
[13] = target: ATP-binding cassette sub-family C member 11 (Homo sapiens) (UniProt Q96J66); test: TP_TRANSPORTER: inhibition of Estradiol-17beta-D-glucuronide uptake by Sildenifil at a concentration of 10 uM in membrane vesicle from MRP8-expressing LLC-PK1 cells; assay type: functional, cell membranes; parameters: scale not given: the % may be the effect or the level left; summary of the method: as §1

Sequence of ATP-binding cassette sub-family C member 11 (Homo sapiens) (Q96J66 whole entry): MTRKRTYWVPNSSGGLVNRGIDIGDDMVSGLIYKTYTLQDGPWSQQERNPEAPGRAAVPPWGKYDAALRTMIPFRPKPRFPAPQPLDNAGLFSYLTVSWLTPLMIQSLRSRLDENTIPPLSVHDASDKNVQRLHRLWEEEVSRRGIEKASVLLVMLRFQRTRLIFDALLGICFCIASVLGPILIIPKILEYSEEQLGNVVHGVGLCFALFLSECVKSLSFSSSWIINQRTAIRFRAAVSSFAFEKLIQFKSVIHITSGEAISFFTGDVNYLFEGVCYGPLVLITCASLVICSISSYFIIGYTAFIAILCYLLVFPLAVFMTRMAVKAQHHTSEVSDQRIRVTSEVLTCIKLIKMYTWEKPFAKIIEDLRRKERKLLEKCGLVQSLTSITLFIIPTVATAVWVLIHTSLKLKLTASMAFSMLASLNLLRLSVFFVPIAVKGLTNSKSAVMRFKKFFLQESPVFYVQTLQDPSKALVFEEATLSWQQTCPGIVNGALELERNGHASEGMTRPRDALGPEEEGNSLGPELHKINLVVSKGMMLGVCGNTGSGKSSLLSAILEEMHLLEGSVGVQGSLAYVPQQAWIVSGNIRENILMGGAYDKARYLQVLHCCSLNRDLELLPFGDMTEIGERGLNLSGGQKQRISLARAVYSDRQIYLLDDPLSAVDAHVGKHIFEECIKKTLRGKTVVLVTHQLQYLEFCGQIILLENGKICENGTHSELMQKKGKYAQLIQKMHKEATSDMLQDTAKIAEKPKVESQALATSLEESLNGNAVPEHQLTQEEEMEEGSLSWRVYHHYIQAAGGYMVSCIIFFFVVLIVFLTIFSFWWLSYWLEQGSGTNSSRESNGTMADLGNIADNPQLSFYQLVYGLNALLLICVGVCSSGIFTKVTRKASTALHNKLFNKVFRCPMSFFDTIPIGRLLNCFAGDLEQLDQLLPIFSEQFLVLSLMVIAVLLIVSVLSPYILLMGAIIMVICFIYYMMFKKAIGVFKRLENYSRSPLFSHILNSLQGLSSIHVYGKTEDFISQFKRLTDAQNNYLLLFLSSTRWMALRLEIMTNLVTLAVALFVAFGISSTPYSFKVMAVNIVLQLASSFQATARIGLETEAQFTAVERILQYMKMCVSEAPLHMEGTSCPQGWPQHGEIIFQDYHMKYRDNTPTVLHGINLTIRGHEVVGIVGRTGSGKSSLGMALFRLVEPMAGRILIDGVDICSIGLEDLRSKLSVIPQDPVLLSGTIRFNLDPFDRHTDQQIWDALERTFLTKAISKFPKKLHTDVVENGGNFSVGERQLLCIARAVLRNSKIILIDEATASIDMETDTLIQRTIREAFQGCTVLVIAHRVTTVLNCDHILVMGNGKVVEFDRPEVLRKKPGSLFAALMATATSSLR
Sequence of ATP-binding cassette sub-family C member 11 (Homo sapiens), Q96J66 (Q96J66 whole entry): as above

CCCN(CCC)S(=O)(=O)c1ccc(C(=O)O)cc1
Activity [1]: 76%

C[C@]12CC[C@H](OS(=O)(=O)O)CC1=CC[C@@H]1[C@@H]2CC[C@]2(C)C(=O)CC[C@@H]12
Activity [2]: 196%

CCCCC/C=C\C\C=C/C=C/C=C/[C@@H](SC[C@@H](NC(=O)CC[C@H](N)C(=O)O)C(=O)NCC(=O)O)[C@@H](O)CCCC(=O)O
Activity [3]: 72%

COc1ccc2c(c1)c(CC(=O)O)c(C)n2C(=O)c1ccc(Cl)cc1
Activity [4]: 64%

C[C@H](CCC(=O)NCC(=O)O)[C@H]1CC[C@H]2[C@@H]3CC[C@@H]4C[C@H](O)CC[C@]4(C)[C@H]3CC[C@]12C
Activity [5]: 16%

ATP-binding cassette sub-family C member 11 (Homo sapiens), Q96J66
Km [6]: 957 µM | Km [7]: 13 µM | Km [8]: 62.9 µM

N[C@@H](CCC(=O)N[C@H](CSc1ccc([N+](=O)[O-])cc1[N+](=O)[O-])C(=O)NCC(=O)O)C(=O)O
Activity [9]: 17%

CN(C)C(=O)CCSC(SCCC(=O)O)c1cccc(/C=C/c2ccc3ccc(Cl)cc3n2)c1 (stereo not drawn)
Activity [10]: 25%

Nc1nc2c(ncn2[C@@H]2O[C@@H]3COP(=O)(O)O[C@H]3[C@H]2O)c(=O)[nH]1
Activity [11]: 73%

C[C@H](CCC(=O)NCC(=O)O)[C@H]1CC[C@H]2[C@@H]3[C@H](O)C[C@@H]4C[C@H](O)CC[C@]4(C)[C@H]3C[C@H](O)[C@]12C
Activity [12]: 62%

CCCc1nn(C)c2c(=O)[nH]c(-c3cc(S(=O)(=O)N4CCN(C)CC4)ccc3OCC)nc12
Activity [13]: 79%
